≈ marks a conversion by molar mass, not a printed value. Calls of active or inactive are those of the source. No cut-off for these calls is given here. Bridge positions count the residues as written; N and C are the ends. Peptide text beside a SMILES is read from it.
Key:
Escherichia coli [1] = test: Antibacterial activity against Escherichia coli ATCC 25922 assessed as bacterial count after 24 hrs; assay type: functional
Escherichia coli [2] = test: Antibacterial activity against 1x10^9 CFU Escherichia coli ATCC 25922 infected Wistar rat assessed as rat bacterial count in peritoneal fluid at 1 mg/kg, iv administered immediately after bacterial challenge measured 72 hrs postinfection (Rvb= 8.86 logCFU/ml); assay type: functional
In short: (§1)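 Male Wistar rats (3–5 months, 300–400 g) under ketamine/xylazine anaesthesia, inoculated i.p. with 1 × 10^9 CFU log-phase E. coli ATCC 25922 in 1 ml saline. Drug given immediately after challenge; saline controls; 15 rats per group. Survivors killed at end of 72 h. Peritoneal lavage with 10 ml saline, plated on blood agar at 35°C for 48 h, aerobic and anaerobic. Detection limit ≤2 log10 CFU/ml. Mean ± SD.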

Escherichia coli [3] = test: Antibacterial activity against 1x10^9 CFU Escherichia coli ATCC 25922 infected Wistar rat assessed as rat mortality at 1 mg/kg, iv administered immediately after bacterial challenge measured 72 hrs postinfection (Rvb mortality = 100%); assay type: functional
Rattus norvegicus [4] = test: Toxicity in Wistar rat assessed as occurrence of adverse events at 1 mg/kg, iv; assay type: organism-based; set-up: dose 1 mg/kg, route intravenous; conditions: in vivo
In short: (§2)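 Rats receiving the peptide were watched for local inflammation, anorexia, weight loss, diarrhoea, fever and behavioural change. A separate uninfected group given 1 mg/kg peptide was monitored for temperature, pulse, blood pressure, respiration and oxygenation.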

Escherichia coli [5] = test: Antibacterial activity against Escherichia coli ATCC 25922 by CLSI method in presence of tachyplesin 3; assay type: functional
Escherichia coli [6] = test: Antibacterial activity against Escherichia coli ATCC 25922 by CLSI method in presence of clarithromycin; assay type: functional
Rattus norvegicus [7] = test: Decrease in endotoxin level in plasma of Escherichia coli serotype 0111:B4 infected Wistar rat at 1 mg/kg, iv administered immediately after LPS challenge; assay type: functional, organism-based; set-up: dose 1 mg/kg
In short: (§3)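 Anaesthetised male Wistar rats (15 per group) given 1.0 mg E. coli 0111:B4 LPS i.p. in 500 μl saline, treated immediately; saline controls. Tail-vein blood sampled into EDTA at 0, 2, 6, 12 and 36 h. Endotoxin by Limulus amebocyte lysate: plasma twofold diluted, heated 5 min at 75°C, read against a 0–0.5 EU/ml standard curve. TNF-α by sandwich ELISA at 450 nm, in duplicate, lower limit 0.05 ng/ml.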

Rattus norvegicus [8] = test: Decrease in TNF-alpha level in plasma of Escherichia coli serotype 0111:B4 infected Wistar rat at 1 mg/kg, iv administered immediately after LPS challenge; assay type: functional, organism-based; set-up: dose 1 mg/kg; in short: as §3
Escherichia coli [9] = test: Antibacterial activity against Escherichia coli ATCC 25922 assessed as inhibition of bacterial growth at 4 mg/L; assay type: functional, organism-based
Escherichia coli [10] = test: Antibacterial activity against Escherichia coli ATCC 25922 by CLSI method in presence of 2 mg/L tachyplesin 3; assay type: functional
In short: (§4)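 Permeabilisation assay: 1 × 10^5 CFU added to twofold clarithromycin dilutions (1,000–0.5 μg/ml) in Iso-Sensitest broth, with or without peptide. Clarithromycin MIC compared with and without peptide. The lowest peptide level needed for sensitivity to 30 μg/ml clarithromycin was also determined.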

Escherichia coli [11] = test: Antibacterial activity against Escherichia coli by CLSI method in presence of 2 mg/L tachyplesin 3; assay type: functional, organism-based; in short: as §4
Escherichia coli [12] = test: Antibacterial activity against 1x10^9 CFU Escherichia coli ATCC 25922 infected Wistar rat assessed as rat bacterial count in peritoneal fluid at 50 mg/kg, iv administered immediately after bacterial challenge measured 72 hrs postinfection (Rvb= 8.86 logCFU/ml); assay type: functional; in short: as §1
Rattus norvegicus [13] = test: Toxicity in Wistar rat assessed as effect on physiological parameters at 1 mg/kg, iv; assay type: organism-based; set-up: dose 1 mg/kg, route intravenous; conditions: in vivo; in short: as §2
Escherichia coli [14] = test: Antibacterial activity against Escherichia coli clinical isolates by CLSI method in presence of 2 mg/L tachyplesin 3; assay type: functional; in short: as §4
Escherichia coli [15] = test: Antibacterial activity against 1x10^9 CFU Escherichia coli ATCC 25922 infected Wistar rat assessed as rat mortality at 60 mg/kg, iv administered immediately after bacterial challenge measured 72 hrs postinfection (Rvb mortality = 100%); assay type: functional
Escherichia coli [16] = test: Antibacterial activity against Escherichia coli ATCC 25922 by CLSI method; assay type: functional
In short: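 Broth MIC by CLSI (NCCLS M7-A6) dilution method, run in triplicate.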

CC[C@H](C)[C@@H]1NC(=O)CNC(=O)[C@H](CCCNC(=N)N)NC(=O)[C@H](Cc2ccc(O)cc2)NC(=O)[C@@H]2CSSC[C@H](NC1=O)C(=O)N[C@@H](Cc1ccc(O)cc1)C(=O)N[C@@H](CCCNC(=N)N)C(=O)N[C@@H](CCCCN)C(=O)N[C@H](C(=O)N[C@@H](CCCNC(=N)N)C(N)=O)CSSC[C@H](NC(=O)[C@H](Cc1c[nH]c3ccccc13)NC(=O)[C@@H](N)CCCCN)C(=O)N[C@@H](Cc1ccccc1)C(=O)N[C@@H](CCCNC(=N)N)C(=O)N[C@@H](C(C)C)C(=O)N2 [TACHYPLESIN III] (H-KWCFRVCYRGICYRKCR-NH2; disulfide 3-16, 7-12)
CFU (Escherichia coli [1]): 5.65 ×10⁶ /ml | log10CFU/ml (Escherichia coli [2]): 4.46 | Activity (Escherichia coli [3]): 33.3% | Activity (Rattus norvegicus [4]): Non-toxic | fractional inhibitory concentration index (FICI) (Escherichia coli [5]): 0.385 | fractional inhibitory concentration index (FICI) (Escherichia coli [6]): 0.385

CC[C@H](C)[C@H](NC(=O)CNC(=O)[C@H](CCCNC(=N)N)NC(=O)[C@H](Cc1ccc(O)cc1)NC(=O)[C@H](CS)NC(=O)[C@@H](NC(=O)[C@H](CCCNC(=N)N)NC(=O)[C@H](Cc1ccccc1)NC(=O)[C@H](CS)NC(=O)[C@H](Cc1c[nH]c2ccccc12)NC(=O)[C@@H](N)CCCCN)C(C)C)C(=O)N[C@@H](CS)C(=O)N[C@@H](Cc1ccc(O)cc1)C(=O)N[C@@H](CCCNC(=N)N)C(=O)N[C@@H](CCCCN)C(=O)N[C@@H](CS)C(=O)N[C@@H](CCCNC(=N)N)C(N)=O (H-KWCFRVCYRGICYRKCR-NH2)
Activity (Rattus norvegicus [7]): Active | Activity (Rattus norvegicus [8]): Active | inhibition (Escherichia coli [9]): Active

CC[C@H]1OC(=O)[C@H](C)[C@@H](O[C@H]2C[C@@](C)(OC)[C@@H](O)[C@H](C)O2)[C@H](C)[C@@H](O[C@@H]2O[C@H](C)C[C@H](N(C)C)[C@H]2O)[C@](C)(OC)C[C@@H](C)C(=O)[C@H](C)[C@@H](O)[C@]1(C)O [CLARITHROMYCIN]
MIC (Escherichia coli [10]): 32 µg/mL | inhibition (Escherichia coli [11]): Active | log10CFU/ml (Escherichia coli [12]): 6.68 | Activity (Rattus norvegicus [13]): Non-toxic | MIC (Escherichia coli [14]): 32 µg/mL | Activity (Escherichia coli [15]): 66.6% | MIC (Escherichia coli [16]): 128 µg/mL (≈ 171 µM)

— ChEMBL document CHEMBL1649113, “Efficacy of the combination of tachyplesin III and clarithromycin in rat models of Escherichia coli sepsis” (Antimicrob Agents Chemother, 2008)
